Source: ChEMBL document CHEMBL1127405, “Synthesis and antitumor evaluation of bis[(pivaloyloxy)methyl] 2'-deoxy-5-fluorouridine 5'-monophosphate (FdUMP): a strategy to introduce nucleotides into cells” (J Med Chem, 1994)
pIC50: −log10 of the molar value.

Key:
[1] = The compound was tested for half life in aqueous media in 0.05 M Tris-HCl buffer, at pH 9.0; type: ADME
How it was run: (§1)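 A 10^-3 M aqueous stock was diluted into each buffer to a final 10^-4 M and stirred at room temperature. Aliquots were taken at intervals (typically 2–100 h) and parent drug was quantified by reverse-phase C-18 HPLC with UV detection at 268 nm. Half-lives are the average of triplicate determinations.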

[2] = The compound was tested for half life in aqueous media in 0.05 M potassium phosphate buffer, at pH 7.4; type: ADME; how it was run: as §1
Mus musculus [3] = assay: The compound was tested for change in weight for mice implanted intraperitoneally with P-388/FU Leukemia cell line at 149 mg/kg; type: functional; settings: route intraperitoneal
How it was run: (§2)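 Male BDF1 mice inoculated ip on day 0 with 1 × 10^6 leukemia cells (six mice per group, average weight 22 g). Dosing ip once daily for 5 consecutive days starting 24 h after implantation. Fluoropyrimidine references in 0.9% saline; prodrugs formulated with Emulphor 620; vehicle controls 0.2 mL. Percent body weight change recorded per group.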

Mus musculus [4] = assay: The compound was tested for mean survival time for 15 mice implanted Intraperitoneally with P-388/0 Leukemia cell line at 223 mg/kg; type: functional; settings: route intraperitoneal
How it was run: (§3)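 P-388/0 or P-388/FU cells (1×10^6) implanted ip into male BDF1 mice on day 0. Dosing was ip, daily for 5 consecutive days beginning 24 h later, in saline or Emulphor 620 vehicle. Six mice per treated group. Animals followed to death and median survival time recorded in days. The control group had 15 mice.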

Mus musculus [5] = assay: The compound was tested for increase in life span for mice implanted intraperitoneally with P-388/0 Leukemia cell line at 335 mg/kg; type: functional; settings: P388, ip, route intraperitoneal
How it was run: (§4)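 Male BDF1 mice, six per group, implanted ip with 1×10^6 P-388/0 or P-388/FU cells on day 0. Dosed ip daily for 5 days from 24 h post-implant, in saline or Emulphor 620 vehicle. Mice observed until death. %ILS = (T/C − 1)×100, from median survival of treated mice (T) versus saline-treated controls (C).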

CHO [6] = assay: The minimun drug concentration that gives rise to colonies containing fewer than 50 cells after incubation at 37 degree C against chinese hamster ovary cells 20 fold resistant to fluoroudine; type: functional, cell-based; settings: Cricetulus griseus
How it was run: (§5)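 About 200 cells per dish were grown as clones in drug at 0, 0.5, 1.5, 5, 10, 50 or 100 μM for 7 d at 37 °C in humidified CO2. Colonies were fixed with 10% formaldehyde and stained with 0.1% crystal violet. The value is the lowest tested concentration giving colonies of fewer than 50 cells.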

Mus musculus [7] = assay: The compound was tested for change in weight for mice implanted intraperitoneally with P-388/FU Leukemia cell line at 335 mg/kg; type: functional; settings: route intraperitoneal; how it was run: as §2
Mus musculus [8] = assay: The compound was tested for increase in life span for mice implanted intraperitoneally with P-388/0 Leukemia cell line at 223 mg/kg; type: functional; settings: P388, ip, route intraperitoneal; how it was run: as §4
[9] = The compound was tested for half life in aqueous media in 0.05 M NaOH, at 12.6; type: ADME; settings: aqueous 0.05 M NaOH, pH 12.6; how it was run: as §1
Mus musculus [10] = assay: The compound was tested for mean survival time for 15 mice implanted Intraperitoneally with P-388/FU Leukemia cell line at 149 mg/kg; type: functional; settings: route intraperitoneal; how it was run: as §3
Mus musculus [11] = assay: The compound was tested for mean survival time for 15 mice implanted Intraperitoneally with P-388/0 Leukemia cell line at 149 mg/kg; type: functional; settings: route intraperitoneal; how it was run: as §3
[12] = The compound was tested for half life in aqueous media in 0.20 M HCl/KCl solution, at pH 1.0; type: ADME; how it was run: as §1
Mus musculus [13] = assay: The compound was tested for mean survival time for 15 mice implanted Intraperitoneally with P-388/FU Leukemia cell line at 223 mg/kg; type: functional; settings: route intraperitoneal; how it was run: as §3
CHO [14] = assay: The minimun drug concentration that gives rise to colonies containing fewer than 50 cells after incubation at 37 degree C against chinese hamster ovary cells; type: functional, cell-based; settings: Cricetulus griseus; how it was run: as §5
Mus musculus [15] = assay: The compound was tested for increase in life span for mice implanted intraperitoneally with P-388/FU Leukemia cell line at 223 mg/kg; type: functional; settings: P388, ip, route intraperitoneal; how it was run: as §4
Mus musculus [16] = assay: The compound was tested for increase in life span for mice implanted intraperitoneally with P-388/0 Leukemia cell line at 149 mg/kg; type: functional; settings: P388, ip, route intraperitoneal; how it was run: as §4
Mus musculus [17] = assay: The compound was tested for increase in life span for mice implanted intraperitoneally with P-388/FU Leukemia cell line at 335 mg/kg; type: functional; settings: P388, ip, route intraperitoneal; how it was run: as §4
Mus musculus [18] = assay: The compound was tested for change in weight for mice implanted intraperitoneally with P-388/0 Leukemia cell line at 335 mg/kg; type: functional; settings: route intraperitoneal; how it was run: as §2
Mus musculus [19] = assay: The compound was tested for mean survival time for 15 mice implanted Intraperitoneally with P-388/FU Leukemia cell line at 335 mg/kg; type: functional; settings: route intraperitoneal; how it was run: as §3
[20] = The compound was tested for half life in aqueous media in 0.05 M sodium acetate buffer, at pH 4.0; type: ADME; how it was run: as §1
Mus musculus [21] = assay: The compound was tested for change in weight for mice implanted intraperitoneally with P-388/FU Leukemia cell line at 223 mg/kg; type: functional; settings: route intraperitoneal; how it was run: as §2
Mus musculus [22] = assay: The compound was tested for increase in life span for mice implanted intraperitoneally with P-388/FU Leukemia cell line at 149 mg/kg; type: functional; settings: P388, ip, route intraperitoneal; how it was run: as §4
[23] = The compound was tested for half life in aqueous media in 0.05 M NaOH, at pH 11.7; type: ADME; settings: aqueous 0.05 M NaOH; how it was run: as §1
Mus musculus [24] = assay: The compound was tested for change in weight for mice implanted intraperitoneally with P-388/0 Leukemia cell line at 149 mg/kg; type: functional; settings: route intraperitoneal; how it was run: as §2
Mus musculus [25] = assay: The compound was tested for mean survival time for 15 mice implanted Intraperitoneally with P-388/0 Leukemia cell line at 335 mg/kg; type: functional; settings: route intraperitoneal; how it was run: as §3
Mus musculus [26] = assay: The compound was tested for change in weight for mice implanted intraperitoneally with P-388/0 Leukemia cell line at 223 mg/kg; type: functional; settings: route intraperitoneal; how it was run: as §2

With `CC(C)(C)C(=O)OCOP(=O)(OCOC(=O)C(C)(C)C)OC[C@H]1O[C@@H](n2cc(F)c(=O)[nH]c2=O)C[C@@H]1O` the half-life [1] was 21.6 h, the half-life [2] was 40.2 h and the Weight change (Mus musculus [3]) was -9%. For the same compound, the MST (Mus musculus [4]) was 16 days, the ILS at 335 mg/kg (Mus musculus [5]) was 73% and the pIC50 (CHO [6]) was 5.30. The Weight change (Mus musculus [7]) was -13%, the ILS at 223 mg/kg (Mus musculus [8]) was 45% and the half-life [9] was 1.8 min. The MST (Mus musculus [10]) was 17 days, the MST (Mus musculus [11]) was 15 days and the half-life [12] was 142 h. It also gave an MST (Mus musculus [13]) of 18 days, a pIC50 (CHO [14]) of 5.30 and an ILS at 223 mg/kg (Mus musculus [15]) of 64%. It also gave an ILS at 149 mg/kg (Mus musculus [16]) of 36%, an ILS at 335 mg/kg (Mus musculus [17]) of 64% and a Weight change (Mus musculus [18]) of -12%. The MST (Mus musculus [19]) was 18 days, the half-life [20] was 172 h and the Weight change (Mus musculus [21]) was -12%. The ILS at 149 mg/kg (Mus musculus [22]) was 55%, the half-life [23] was 0.37 h and the Weight change (Mus musculus [24]) was 3%. It also gave an MST (Mus musculus [25]) of 19 days and a Weight change (Mus musculus [26]) of -11%.
